Data from ChEMBL document CHEMBL1123492, “Carboxyl-modified amino acids and peptides as protease inhibitors” (J Med Chem, 1986).
Values belong to the compound of their own block, whether it stands above or below them. Where a SMILES comes first, the peptide text is derived from it.

What was measured:
[1] = molecular target: T1, Papain (Carica papaya, UniProt P00784); assay: Compound was tested for Inhibition of Papain
T1 sequence (P00784 whole entry): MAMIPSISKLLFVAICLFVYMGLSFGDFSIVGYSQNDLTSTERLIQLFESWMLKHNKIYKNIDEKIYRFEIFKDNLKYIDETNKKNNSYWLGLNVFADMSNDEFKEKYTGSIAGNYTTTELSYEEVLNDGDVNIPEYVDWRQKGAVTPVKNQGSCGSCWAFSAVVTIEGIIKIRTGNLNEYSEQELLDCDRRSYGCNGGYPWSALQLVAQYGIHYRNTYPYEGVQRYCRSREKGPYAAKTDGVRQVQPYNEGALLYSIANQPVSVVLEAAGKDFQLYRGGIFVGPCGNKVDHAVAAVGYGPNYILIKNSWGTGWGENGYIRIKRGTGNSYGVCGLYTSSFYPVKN
Summary of the method: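 Papain activated 45 min at 25 °C in 50 mM phosphate pH 6.2 with 1 mM EDTA and 0.25 mM cysteine, made fresh daily. N-Cbz-Gly p-nitrophenyl ester hydrolysis at 25 °C read at 340 nm (Δε 6000 M⁻¹ cm⁻¹), corrected for nonenzymic hydrolysis. Compounds in acetonitrile or DMF, final <2.5% v/v. Reversible Ki by Lineweaver–Burk; irreversible Ki and k2 by Kitz–Wilson.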

[2] = molecular target: Chymotrypsinogen A (Bos taurus, UniProt P00766); assay: Compound was tested for Inhibition of Chymotrypsinogen
Summary of the method: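 Chymotrypsin hydrolysis of glutaryl-L-Phe p-nitroanilide followed photometrically. Km of substrate and Ki of reversible inhibitors from Lineweaver–Burk double-reciprocal plots, Ki from replots of Km(app)/Vmax vs [I]; slopes and intercepts by linear regression. Test compounds added in methanol (<5% of final volume).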

[3] = molecular target: T2, Dipeptidyl peptidase 1 (Homo sapiens, UniProt P53634); assay: Compound was tested for Inhibition of Dipeptidyl aminopeptidase 1
T2 sequence (P53634 25-134 limits assumed): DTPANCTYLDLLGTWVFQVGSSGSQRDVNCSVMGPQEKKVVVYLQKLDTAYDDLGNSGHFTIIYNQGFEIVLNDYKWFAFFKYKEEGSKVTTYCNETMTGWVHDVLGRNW
T2 sequence (P53634 231-394 limits assumed): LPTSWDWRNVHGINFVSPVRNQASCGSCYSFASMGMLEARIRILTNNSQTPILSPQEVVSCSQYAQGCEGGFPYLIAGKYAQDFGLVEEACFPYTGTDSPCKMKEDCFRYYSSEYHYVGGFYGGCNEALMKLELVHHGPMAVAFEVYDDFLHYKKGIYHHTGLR
T2 sequence (P53634 395-463 limits assumed): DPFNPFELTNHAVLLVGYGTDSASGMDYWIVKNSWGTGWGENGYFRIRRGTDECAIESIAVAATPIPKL
Summary of the method: (§1)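 Cathepsin C diluted 1:200 daily in ice-cold 50 mM citrate pH 5 with 10 mM cysteamine. Gly-Phe p-nitroanilide hydrolysis at 37 °C read at 405 nm (Δε 9900 M⁻¹ cm⁻¹), started by adding substrate to prewarmed enzyme/inhibitor. Irreversible inhibition: enzyme preincubated with varied inhibitor levels, aliquots diluted into substrate over time. k_app from ln(% activity) vs time; Ki and k2 from 1/k_app vs 1/[I].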

[4] = Compound was tested for Inhibition of leucine aminopeptidase-C
[5] = Compound was tested for Inhibition of Leucine aminopeptidase-M
[6] = Compound was tested for Inhibition of Leucine aminopeptidase-M; NI is No inhibition at 40 mM
[7] = molecular target: T2, Dipeptidyl peptidase 1; assay: Compound was tested for Inhibition of dipeptidyl Dipeptidyl aminopeptidase 1; summary of the method: as §1

Ki [1]: 9.2 mM
Compound: C=CCNC(=O)C(Cc1ccccc1)NC(C)=O (stereo not drawn)

Ki [1]: 0.095 mM
Compound: CC(=O)NC(Cc1ccccc1)C(=O)NCC(=N)S (stereo not drawn)

Ki [2]: 30.8 mM
Compound: COC(=O)/C=C/C(Cc1ccccc1)NC(C)=O (stereo not drawn)

Ki [1]: 19.5 mM
Compound: COC(=O)CCCNC(=O)C(Cc1ccccc1)NC(C)=O (stereo not drawn)

Ki [3]: 0.0027 mM
Compound: N#CC(Cc1ccccc1)NC(=O)CN (stereo not drawn)

Ki [2]: 23 mM
Compound: CC(=O)NC(Cc1ccccc1)C(N)=S (stereo not drawn)

Ki [2]: 29.4 mM
Compound: CC(=O)NC(/C=C/S(C)(=O)=O)Cc1ccccc1 (stereo not drawn)

Ki [1]: 0.0011 mM
Compound: CC(=O)NC(Cc1ccccc1)C(=O)NCC#N (stereo not drawn)

Ki [4]: 23.7 mM
Ki [5]: 61 mM
Compound: COC(=O)/C=C/C(N)Cc1ccccc1 (stereo not drawn)

Ki [2]: 5.3 mM
Compound: CC(=O)NC(C#N)Cc1ccccc1 (stereo not drawn)

Ki [3]: 0.18 mM
Compound: CS(=O)(=O)/C=C/C(Cc1ccccc1)NC(=O)CN (stereo not drawn)

Ki [3]: 0.22 mM
Compound: COC(=O)/C=C/C(Cc1ccccc1)NC(=O)CN (stereo not drawn)

Ki [4]: 26.4 mM
Ki [5]: 67 mM
Compound: N#CC(N)Cc1ccccc1 (stereo not drawn)

Ki [4]: 14.1 mM
Ki [5]: 14.8 mM
Compound: NC(=O)C(N)Cc1ccccc1 (stereo not drawn)

Compound: CS(=O)(=O)/C=C/C(N)Cc1ccccc1 (stereo not drawn)
Ki [4]: 8.8 mM
Ki [5]: 3.7 mM

Ki [2]: 13.9 mM
Compound: CC(=O)NC(Cc1ccccc1)C(N)=O (stereo not drawn)

Ki [6]: No inhibition
Compound: N=C(S)C(N)Cc1ccccc1 (stereo not drawn)

Ki [1]: 4.7 mM
Compound: CC(=O)N[C@@H](Cc1ccccc1)C(=O)NCC(N)=O (Ac-Phe-Gly-NH2)

Ki [7]: 6.2 mM
Compound: NCC(=O)N[C@@H](Cc1ccccc1)C(N)=O (H-Gly-Phe-NH2)
